Compounds with a hit are over-represented: about 1.2% of the library has one in this group of screens.
CAL PDZ FP-1: untagged CAL PDZ binding inhibitors, primary screen, biochemical, fluorescence polarization, HTS; Golgi-associated PDZ and coiled-coil motif-containing protein (Homo sapiens), Q9HD26; purified CAL PDZ, TMR-peptide fluorescence polarization, 1 h; inhibition, % at 24.9 µM; actives 0.92% (n = 300,000);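 active = mean inhibition of at least 30% with at least half of replicates also reaching 30%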
ARNT-TACC3 inh: disruptors of ARNT/TACC3 protein interaction, primary screen, biochemical, AlphaScreen, single concentration; AID 623870, 2012; AlphaScreen His-ARNT PAS-B/GST-TACC3 binding, luminescence; TACC3 fragment carries E629A point mutation; inhibition, % at 9.99 µM; actives 0.66% (n = 390,000);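 active = mean inhibition of replicates at least 50% and at least half of replicates each reaching 50%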
CAL PDZ FP-2: CAL PDZ peptide-binding inhibitors, primary screen, biochemical, fluorescence polarization, Cer-tagged CAL PDZ, HTS | inhibition, % at 20 µM | purified CAL PDZ, TMR-peptide fluorescence polarization, 1 h | actives 0.02% (n = 330,000);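 active = highest replicate inhibition of at least 40%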
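Read-out basis: mP drop reported as inhibition | Assay system: Tagged CAL PDZ protein CerCALP, purified | Benchmarks: Unlabelled peptide for full inhibition, DMSO wells as neutral | Schedule: 1 h incubation at room temperature before polarization reading | Buffer or medium: Sodium phosphate/NaCl buffer pH 7.4 with TCEP, IgG, Thesit | Doses: Single point, 20 µM | Measured by: Fluorescence polarization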
Each line names hits and unclear results; the compound was inactive in the other large screens.

C[C@@H]1CCCCO[C@@H](CN(C)C(=O)Nc2ccc3c(c2)OCO3)[C@H](C)CN([C@@H](C)CO)C(=O)c2cc(NS(=O)(=O)c3cccs3)ccc2O1	none (no result: CAL PDZ FP-1, CAL PDZ FP-2)
Cc1ccccc1OCc1nc2ccccc2[nH]1	CAL PDZ FP-1 41
COc1ccc(OC)c(NC(=O)CN2c3cccc4cccc(c34)S2(=O)=O)c1	none
CCN1CCN(C(c2cc(OC)ccc2OC)c2nnnn2Cc2ccccc2)CC1 (stereo not drawn)	CAL PDZ FP-1 54
c1ccc(CNc2nc(-c3ccccn3)nc3ccccc23)cc1	ARNT-TACC3 inh 70
C[C@@H]1CN([C@@H](C)CO)C(=O)c2cc(C#C[C@@H](C)O)cnc2O[C@H]1CN(C)C(=O)CN1CCOCC1	none (no result: CAL PDZ FP-1, CAL PDZ FP-2)
CCN(CC(=O)Nc1c(F)cccc1F)C(=O)Cc1c[nH]c2ccccc12	none
CC(=O)N(C)C[C@H]1Oc2ncc(-c3cccc(F)c3)cc2C(=O)N([C@H](C)CO)C[C@@H]1C	none (no result: CAL PDZ FP-1, CAL PDZ FP-2)
COc1ccc(CN(C)C[C@@H]2Oc3c(NS(=O)(=O)c4ccc(F)cc4)cccc3C(=O)N([C@H](C)CO)C[C@@H]2C)cc1	none (no result: CAL PDZ FP-1, CAL PDZ FP-2)
CN(C)c1ccc(C(CC(=O)c2ccccc2)C2CCCCC2=O)cc1 (stereo not drawn)	none
O=[N+]([O-])c1ccc(Cl)cc1Sc1cccc2cccnc12	none
O=C(CN1C(=O)COc2ccccc21)Nc1ccccc1F	none
Cc1cc(C(=O)NNC(=O)c2cccc(C(F)(F)F)c2)no1	CAL PDZ FP-1 45
CC(C)NC(=O)N(C)C[C@H]1Oc2cc(C3=CCCC3)ccc2S(=O)(=O)N([C@@H](C)CO)C[C@@H]1C	none (no result: CAL PDZ FP-1, CAL PDZ FP-2)
O=C(c1ccc(OC2CCN(C/C=C/c3ccccc3)CC2)cc1)N1CCCC1	none
c1cnc2c(c1)ccc1cccnc12	ARNT-TACC3 inh 65
O=C(NNC1=C(C(=O)C(F)(F)F)CCC1)c1ccccc1Cl	none
C/C(=N\NC(=S)NC1CCCCC1)c1cccs1	none
COC(=O)[C@H]1[C@H](CO)[C@H]2Cn3c(ccc(-c4cccc(C(=O)N(C)C)c4)c3=O)[C@H]2N1C	none (no result: CAL PDZ FP-1, CAL PDZ FP-2)
O=C(CCN1CCCCC1)N[C@@H]1CC[C@@H](CCNS(=O)(=O)c2ccccc2)O[C@@H]1CO	none (no result: CAL PDZ FP-1, CAL PDZ FP-2)
C[C@H](CO)N1C[C@H](C)[C@H](CN(C)Cc2ccc(Oc3ccccc3)cc2)Oc2ccc(NC(=O)CCCN(C)C)cc2CC1=O	none (no result: CAL PDZ FP-1, CAL PDZ FP-2)
O=C(OCC(=O)N1CCCCCC1)c1ccc[nH]c1=O	none
CC1(c2ccc3ccccc3c2)NC(=O)N(CC(=O)N2CCN(Cc3ccccc3)CC2)C1=O (stereo not drawn)	none
Cc1cc(C(=O)NP(=O)(N2CCOCC2)N2CCOCC2)c(C)n1-c1ccc(Br)cc1	none
Oc1cc(-c2cccnc2)cc2cccnc12	ARNT-TACC3 inh 65
OCC1(Cc2ccc(Cl)cc2)CCN(Cc2ccc3nsnc3c2)CC1	none
COc1ccccc1NC(=O)/C(=C\c1cccnc1)NC(=O)c1ccc(C)cc1	CAL PDZ FP-1 42 (no result: ARNT-TACC3 inh)
C[C@H](CO)N1C[C@H](C)[C@H](CN(C)CC2CCCCC2)Oc2ccc(NS(=O)(=O)c3ccccc3)cc2C1=O	none (no result: CAL PDZ FP-1, CAL PDZ FP-2)
Oc1ccccc1-c1cc(-c2ccc(F)cc2)n[nH]1	CAL PDZ FP-1 34
CC(C)NC(=O)N1[C@H](CO)[C@H]2c3ccccc3N(C)C[C@H]21	none (no result: CAL PDZ FP-1, CAL PDZ FP-2)
N#CCCN(Cc1cccnc1)C(=S)Nc1ccccc1Cl	none
COC(=O)c1c(NC(=O)Cc2cccs2)sc2c1CCC(C)C2 (stereo not drawn)	none
O=C(C[C@H]1C[C@H]2c3cc(NC(=O)NC4CCCC4)ccc3O[C@H]2[C@@H](CO)O1)NCCN1CCCCC1	none (no result: CAL PDZ FP-1, CAL PDZ FP-2)
O=c1cc[nH]c2c1ccc1cccnc12	ARNT-TACC3 inh 61
COc1ccc(NC(=O)N2C[C@H](O)COC[C@@H]3O[C@H](CC(=O)NC4Cc5ccccc5C4)CC[C@H]32)cc1	none (no result: CAL PDZ FP-1, CAL PDZ FP-2)
C/C(=N\NC(=O)c1c[nH]c2ccccc12)c1ccccn1	ARNT-TACC3 inh 76.7
O=C(C[C@H]1C[C@H]2c3cc(NC(=O)Nc4ccccc4)ccc3O[C@H]2[C@@H](CO)O1)NCc1ccccn1	none (no result: CAL PDZ FP-1, CAL PDZ FP-2)
Cc1ccc(S(=O)(=O)N2CCCCC2)cc1NC(=O)CSc1ncn[nH]1	none (no result: CAL PDZ FP-1)
C/C(=N\NC(=O)CCCNc1ccccc1)c1ccncc1	none
CCOC(=O)c1c(-c2ccccc2Cl)cn2ccccc12	none (no result: CAL PDZ FP-1)
CN(C)C(=O)C[C@H]1CC[C@H]2[C@@H](COC[C@@H](O)CN2C(=O)C2CCCC2)O1	none (no result: CAL PDZ FP-1, CAL PDZ FP-2)
COc1cc(C)c(N(C(C)=O)c2ccccc2)c(C)c1	none
Cc1cc(C(=O)Nc2cccc3c2O[C@H](CN(C)S(=O)(=O)c2cn(C)cn2)[C@@H](C)CN([C@@H](C)CO)C3=O)n(C)n1	none (no result: CAL PDZ FP-1, CAL PDZ FP-2)
CN(CC1CCCO1)S(=O)(=O)c1ccc(C(=O)Nc2nc(-c3ccccn3)cs2)cc1 (stereo not drawn)	ARNT-TACC3 inh 59
CCCNC(=O)C[C@@H]1CC[C@@H]2[C@@H](COc3ccc(NC(=O)Cc4ccccc4)cc3C(=O)N2C)O1	none (no result: CAL PDZ FP-1, CAL PDZ FP-2)
COc1ccc(NCCC(O)c2ccc(Cl)cc2)cc1 (stereo not drawn)	CAL PDZ FP-1 35.0 (no result: CAL PDZ FP-2)
COC(=O)c1ccccc1NC(=O)C1CCN(C(=O)c2cc(OC)cc(OC)c2)CC1	CAL PDZ FP-1 115
NCC[C@@H]1CC[C@@H](NS(=O)(=O)c2ccc(Cl)cc2)[C@@H](CO)O1	none (no result: CAL PDZ FP-1, CAL PDZ FP-2)
Cc1ccc(S(=O)(=O)Nc2ccc3c(c2)C(=O)N([C@H](C)CO)C[C@H](C)[C@@H](CN(C)S(=O)(=O)c2ccc(C)cc2)OCCCC[C@H](C)O3)cc1	none (no result: CAL PDZ FP-1, CAL PDZ FP-2)
COCCNC(=O)c1ccc(S(=O)(=O)N2CCCc3ccccc32)cc1	CAL PDZ FP-1 59 (no result: ARNT-TACC3 inh)
COCCNC(=O)C[C@H]1CC[C@H]2[C@@H](COc3ccc(NC(=O)COC)cc3C(=O)N2C)O1	none (no result: CAL PDZ FP-1, CAL PDZ FP-2)
Cc1ccc(S(=O)(=O)N[C@H]2CC[C@H](CCNC(=O)C3CCCCC3)O[C@H]2CO)cc1	none (no result: CAL PDZ FP-1, CAL PDZ FP-2)
O=c1[nH]c2nc(Cl)nc(Cl)c2[nH]1	CAL PDZ FP-1 81
CCOc1ccc(/C=N/OCC(=O)Nc2cc(S(=O)(=O)N3CCOCC3)ccc2OC)cc1	CAL PDZ FP-1 47 (no result: CAL PDZ FP-2)
C[C@@H]1CN([C@H](C)CO)C(=O)c2cc(NS(=O)(=O)c3cn(C)cn3)ccc2O[C@@H]1CN(C)Cc1ccc(Cl)c(Cl)c1	none (no result: CAL PDZ FP-1, CAL PDZ FP-2)
Cc1ccc(S(=O)(=O)N(C)C[C@H]2OCCCC[C@H](C)Oc3ccc(NC(=O)CCC(F)(F)F)cc3C(=O)N([C@@H](C)CO)C[C@H]2C)cc1	none (no result: CAL PDZ FP-1, CAL PDZ FP-2)
Nc1nc(SCc2ccccc2)c2ncn(C3OC(CO)C(O)C3O)c2n1 (stereo not drawn)	none
